Columns and labels:
P388 [1] = assay: Average percentage weight change on day 6 in murine leukemia P388 sensitive to 5-FU at a dose 108 mg/kg; type: functional, Mus musculus
How it was run: (§1)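 Male BDF₁ mice, six per group, average weight 23 g, were inoculated ip on day 0 with 1×10^6 P-388 leukemia cells, either 5-FU-sensitive or 5-FU-resistant. Compound in 0.9% saline was given ip once daily for 5 consecutive days, starting 24 h after tumor transplantation. Saline-treated animals served as controls.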

P388 [2] = assay: Average percentage weight change on day 6 in murine leukemia P388 resistant to 5-FU at dose 180 mg/kg; type: functional, Mus musculus; how it was run: as §1
P388 [3] = assay: Percentage increase in life span of murine leukemia P388 sensitive to 5-FU at dose 300 mg/kg; type: functional; conditions: Mus musculus
How it was run: (§2)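 P-388 model in male BDF₁ mice, six per group, average weight 23 g: 1×10^6 cells ip on day 0, then compound in 0.9% saline ip daily ×5 from 24 h. Mice were observed up to 60 days. % ILS = (T/C − 1) × 100, using median survival of treated mice versus saline-treated controls.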

P388 [4] = assay: Median survival time (MST) of murine leukemia P388 (1*10e 6 cells) resistant to 5-FU in mice, dose of 180 mg/kg(ip); type: functional, Mus musculus
How it was run: (§3)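 Male BDF₁ mice, six per group, average weight 23 g, were inoculated ip with 1×10^6 P-388 cells on day 0. Compound in 0.9% saline was given ip daily for 5 days from 24 h post-implant. Mice were followed for 60 days or until death, and median survival time was recorded. Saline-treated controls numbered 20 mice.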

P388 [5] = assay: Median survival time (MST) of murine leukemia P388 (1*10e 6 cells) sensitive to 5-FU in mice, dose of 300 mg/kg(ip); type: functional, Mus musculus; how it was run: as §3
P388 [6] = assay: Percentage increase in life span of murine leukemia P388 resistant to 5-FU, at a dose 108 mg/kg; type: functional; conditions: Mus musculus; how it was run: as §2
P388 [7] = assay: Median survival time (MST) of murine leukemia P388 (1*10e 6 cells) resistant to 5-FU in mice, dose of 300 mg/kg(ip); type: functional, Mus musculus; how it was run: as §3
P388 [8] = assay: Median survival time (MST) of murine leukemia P388 (1*10e 6 cells) sensitive to 5-FU in mice at dose of 108 mg/kg(ip); type: functional, Mus musculus; how it was run: as §3
P388 [9] = assay: Average percentage weight change on day 6 in murine leukemia P388 resistant to 5-FU at dose 108 mg/kg; type: functional, Mus musculus; how it was run: as §1
P388 [10] = assay: Average percentage weight change on day 6 in murine leukemia P388 sensitive to 5-FU at dose 300 mg/kg; type: functional, Mus musculus; how it was run: as §1
P388 [11] = assay: Median survival time (MST) of murine leukemia P388 (1*10e 6 cells) sensitive to 5-FU in mice, dose of 500 mg/kg(ip); type: functional, Mus musculus; how it was run: as §3
P388 [12] = assay: Median survival time (MST) of murine leukemia P388 (1*10e 6 cells) sensitive to 5-FU in mice at dose of 180 mg/kg(ip); type: functional, Mus musculus; how it was run: as §3
P388 [13] = assay: Median survival time (MST) of murine leukemia P388 (1*10e 6 cells) resistant to 5-FU in mice, dose of 108 mg/kg(ip); type: functional, Mus musculus; how it was run: as §3
P388 [14] = assay: Average percentage weight change on day 6 in murine leukemia P388 sensitive to 5-FU at a dose 180 mg/kg; type: functional, Mus musculus; how it was run: as §1
P388 [15] = assay: Average percentage weight change on day 6 in murine leukemia P388 resistant to 5-FU at dose 300 mg/Kg; type: functional, Mus musculus; how it was run: as §1
P388 [16] = assay: Average percentage weight change on day 6 in murine leukemia P388 sensitive to 5-FU at dose 500 mg/kg; type: functional, Mus musculus; how it was run: as §1
P388 [17] = assay: Percentage increase in life span of murine leukemia P388 resistant to 5-FU, at a dose 180 mg/kg; type: functional; conditions: Mus musculus; how it was run: as §2
P388 [18] = assay: Percentage increase in life span of murine leukemia P388 sensitive to 5-FU at dose 108 mg/kg; type: functional; conditions: Mus musculus; how it was run: as §2
P388 [19] = assay: Percentage increase in life span of murine leukemia P388 sensitive to 5-FU at dose 500 mg/kg; type: functional; conditions: Mus musculus; how it was run: as §2
P388 [20] = assay: Percentage increase in life span of murine leukemia P388 sensitive to 5-FU at dose 180 mg/kg; type: functional; conditions: Mus musculus; how it was run: as §2
P388 [21] = assay: Percentage increase in life span of murine leukemia P388 sensitive to 5-FU, at a dose 20 mg/kg; type: functional; conditions: Mus musculus; how it was run: as §2
P388 [22] = assay: Percentage increase in life span of murine leukemia P388 resistant to 5-FU, at a dose 35 mg/kg; type: functional; conditions: Mus musculus; how it was run: as §2
P388 [23] = assay: Median survival time (MST) of murine leukemia P388 (1*10e 6 cells) resistant to 5-FU in […] mice, dose of 35 mg/kg(ip); type: functional, Mus musculus; how it was run: as §3
P388 [24] = assay: Percentage increase in life span of murine leukemia P388 resistant to 5-FU, at a dose 15 mg/kg; type: functional; conditions: Mus musculus; how it was run: as §2
P388 [25] = assay: Median survival time (MST) of murine leukemia P388 (1*10e 6 cells) resistant to 5-FU in mice, dose of 20 mg/kg (i.p.); type: functional, Mus musculus; conditions: route intraperitoneal; how it was run: as §3
P388 [26] = assay: Percentage increase in life span of murine leukemia P388 sensitive to 5-FU, at a dose 35 mg/kg; type: functional; conditions: Mus musculus; how it was run: as §2
P388 [27] = assay: Median survival time (MST) of murine leukemia P388 (1*10e 6 cells) sensitive to 5-FU in mice, dose of 20 mg/kg(ip); type: functional, Mus musculus; how it was run: as §3
P388 [28] = assay: Average percentage weight change on day 6 in murine leukemia P388 resistant to 5-FU at a dose of 15 mg/kg; type: functional, Mus musculus
How it was run: (§4)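 Male BDF₁ mice, six per group, average weight 23 g, were given 1×10^6 P-388 cells ip on day 0. Compound in 0.9% saline was dosed ip once daily for 5 consecutive days, starting 24 h after tumour transplant.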

P388 [29] = assay: Average percentage weight change on day 6 in murine leukemia P388 sensitive to 5-FU at a dose of 20 mg/kg; type: functional, Mus musculus; how it was run: as §4
P388 [30] = assay: Median survival time (MST) of murine leukemia P388 (1*10e 6 cells) sensitive to 5-FU in mice, dose of 35 mg/kg(ip); type: functional, Mus musculus; how it was run: as §3
P388 [31] = assay: Percentage increase in life span of murine leukemia P388 resistant to 5-FU, at a dose 20 mg/kg; type: functional; conditions: Mus musculus; how it was run: as §2
P388 [32] = assay: Median survival time (MST) of murine leukemia P388 (1*10e 6 cells) resistant to 5-FU in mice, dose of 15 mg/kg(ip); type: functional, Mus musculus; how it was run: as §3
P388 [33] = assay: Average percentage weight change on day 6 in murine leukemia P388 sensitive to 5-FU at a dose of 35 mg/kg; type: functional, Mus musculus; how it was run: as §4
P388 [34] = assay: Average percentage weight change on day 6 in murine leukemia P388 resistant to 5-FU at a dose of 35 mg/kg; type: functional, Mus musculus; how it was run: as §4
P388 [35] = assay: Average percentage weight change on day 6 in murine leukemia P388 resistant to 5-FU at a dose of 20 mg/Kg; type: functional, Mus musculus; how it was run: as §4

O=c1[nH]c(=O)n([C@H]2C[C@H](O)[C@@H](COP3(=O)NCCCO3)O2)cc1F (stereo not given in full)
Weight change (P388 [1]): -6.6% | Weight change (P388 [2]): -3.7% | ILS at 300 mg/kg (P388 [3]): 55% | MST (P388 [4]): 10 days | MST (P388 [5]): 14 days | ILS at 108 mg/kg (P388 [6]): 0% | MST (P388 [7]): 9 days | MST (P388 [8]): 12 days | Weight change (P388 [9]): -3.4% | Weight change (P388 [10]): -15.7% | MST (P388 [11]): 17 days | MST (P388 [12]): 13 days | MST (P388 [13]): 10 days | Weight change (P388 [14]): -13.9% | Weight change (P388 [15]): -5% | Weight change (P388 [16]): -17.9% | ILS at 180 mg/kg (P388 [17]): 0% | ILS at 108 mg/kg (P388 [18]): 33% | ILS at 500 mg/kg (P388 [19]): 89% | ILS at 180 mg/kg (P388 [20]): 44%

O=c1[nH]cc(F)c(=O)[nH]1 [FLUOROURACIL]
ILS at 20 mg/kg (P388 [21]): 111% | ILS at 35 mg/kg (P388 [22]): -10% | MST (P388 [23]): 9 days | ILS at 15 mg/kg (P388 [24]): 10% | MST (P388 [25]): 11 days | ILS at 35 mg/kg (P388 [26]): -11% | MST (P388 [27]): 19 days | Weight change (P388 [28]): -6.2% | Weight change (P388 [29]): -16.5% | MST (P388 [30]): 8 days | ILS at 20 mg/kg (P388 [31]): 10% | MST (P388 [32]): 11 days | Weight change (P388 [33]): -21.8% | Weight change (P388 [34]): -14.2% | Weight change (P388 [35]): -3.9%
